# Compound activity deposited in PubChem BioAssay by several laboratories.
# PLK1 kinase inh: human PLK1 kinase inhibitors, primary screen, biochemical, TR-FRET; recombinant PLK1 kinase, TR-FRET peptide phosphorylation; inhibition, % at 10 µM; 97,000 tested, 0.53% active;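 active = inhibition of 50% or more in the single-concentration screen; inactive = inhibition below 50%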;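 also: 0% = DMSO max control and 100% = H-89 dihydrochloride min control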
# Rev-RRE block: HIV-1 Rev-RRE binding inhibitors, primary screen, biochemical, FRET, protein-RNA interaction; Rev peptide-RRE RNA binding; 97,000 tested, 0.79% active; P05866; inhibition, % at 8 µM;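 active = inhibition above the screen-wide mean plus 3 SD, cut at about 35% in these data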;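 also: 0% = median DMSO wells and 100% = median Neomycin B control wells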
# Target sequence (P05866 whole entry, looked up): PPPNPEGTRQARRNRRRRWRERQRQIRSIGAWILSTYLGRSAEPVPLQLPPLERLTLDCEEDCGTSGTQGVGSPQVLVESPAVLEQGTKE
#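 Test system – labelled RRE RNA duplex and labelled Rev peptide · Signal – fluorescein-to-Cy5 FRET, 480 nm excitation · Evaluation – % inhibition of FRET ratio versus controls · Benchmarks – DMSO low control, neomycin B high control · Incubation – 5 min RNA-compound premix plus 15 min binding step, 25 °C · Medium – HEPES pH 7.5 salt buffer with EDTA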
# EphB4 antag: EphB4-ephrin-B2 interaction antagonists, primary screen, biochemical, TNYL-RAW peptide probe, fluorescence polarization. EphB4 LBD / TNYL-RAW-Alexa532 peptide. AID 720, 2007. inhibition, % at 7 µM. 97,000 tested, 0.15% active;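 active = inhibition above the screen-wide mean inhibition plus 3 SD, cut at about 15% in these data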;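 also: 0% = DMSO wells and 100% = excess unlabeled TNYL-RAW peptide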
# PostGolgi yeast: phenotypic screen on post-Golgi transport, primary screen. post-Golgi transport phenotypic cell assay. AID 739, 2007. 98,000 tested, 0.9% active. inhibition, % at 10 µM;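 also: yeast cells grown in 1536-well plates; yeast grown about 18 h at 30C before absorbance read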
# Plk1 PBD FP: Plk1 polo box domain binding inhibitors, primary screen, biochemical, fluorescence polarization. inhibition, %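 (tested at about 20 µM)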. Serine/threonine-protein kinase PLK1 (Homo sapiens), P53350. 97,000 tested, 0.13% active. Plk1 PBD phosphopeptide binding; in the data active = inhibition above about 34%, passing the limit was not always enough
# PostGolgi ctrl: growth inhibition of yeast control strain, primary screen, counter-screen for post-Golgi transport modulator project; efflux-deficient yeast background strain, growth absorbance A615, 16 h; inhibition, % at 10 µM; 98,000 tested, 5% active
# * marks the source's active call; other numbers are inactive results; . = not tested or not shown; [ ] = another dose, or the depositor's remark. In the library only some 6.4% were active in any assay of this set; here they are far more common. Rule as the data show it, unless noted: active = inhibition above about 30%; inactive = the rest.
SMILES,PLK1 kinase inh,Rev-RRE block,EphB4 antag,PostGolgi yeast,Plk1 PBD FP,PostGolgi ctrl
COC(=O)c1ccccc1S(=O)(=O)N(Cc1ccco1)Cc1cc2cc(OC)ccc2[nH]c1=O,-5,5,4,-1,-2,7
CCOc1ccc(C(=O)/C=C/c2cn(CN3CCN(C)CC3)c3ccccc23)cc1,-11,9,2,-2,-13,32*
CC(C(=O)NCC1CCCO1)N(C(=O)c1snc(C(N)=O)c1N)c1ccccc1 (centres undefined),-2,5,-3,2,8,30*
COc1ccc(/C=N/NC(=O)c2ccoc2C)cc1COc1ccc(Cl)cc1,-4,3,-5,11,10,49*
CCOc1nnnc2c1sc1nc(N3CCOCC3)c3c(c12)CCCC3,-2,15,4,-4,-4,9
Cc1nn(-c2ccccc2)c(Cl)c1/C=C1\N=C(c2ccccc2)OC1=O,-8,8,-2,.,13,.
Cc1cc(C)c(NC(=O)C2CCN(c3cnccn3)CC2)c(C)c1,-5,-3,2,.,-6,.
COc1cccc(N2CCN(c3ncnc4c3cnn4-c3ccc(C)cc3C)CC2)c1,-8,2,0,3,-28,46*
Cc1cccc(-n2ncc3c(N4CCC(C)CC4)ncnc32)c1,-8,11,-3,44*,-26,45*
Cc1nn(C)c(Oc2ccc(Cl)cc2)c1C(=O)Nc1ccc(F)cc1F,-8,1,3,-1,-3,3
Cc1ccc2nc(SCC(=O)Nc3nnc(SCC(N)=O)s3)[nH]c2c1,-9,2,7,-8,1,9
N#C/C(=C/c1ccc(Sc2nc3ccccc3[nH]2)o1)c1cccc(Br)c1,-4,16,-1,0,3,32*
CCOC(=O)C1CCCn2c1nc1sc3c(c1c2=O)CCCC3 (centres undefined),-10,-2,-11,-7,-4,38*
Cc1cc(C)cc(NC(=O)c2nnn(Cc3cc(C)ccc3C)c2N)c1,-7,15,1,-8,-20,37*
Cc1cc(C)c(S(=O)(=O)N(C)CC(=O)NC2CCCC2)c(C)c1,-18,0,-3,0,-5,3
CN(C)CC(C)(C)NS(=O)(=O)c1ccc(Cl)cc1,-13,5,0,-2,-16,12
CC(=O)N1CCN(c2ccc(NC(=O)COc3ccc(Cl)cc3Cl)cc2)CC1,-5,3,-11,7,4,-5
Cc1cc2oc(=O)cc(CN3CCCCC3C)c2c(C)c1Cl (centres undefined),-1,12,-5,15,-13,15
Cc1ccccc1OCC(=O)NCCN1CCCC1,-21,1,-5,-4,-23,35*
Clc1ccc(CSc2nnc(-c3sccc3-n3cccc3)o2)cc1,-11,9,-5,-8,0,18
Cc1ccc(S(=O)(=O)c2c(N)n(/N=C/c3ccco3)c3nc4ccccc4nc23)cc1C,9,2,1,-6,-10,20
CC1(C)CC2(CCO1)CNC(=O)O2 (centres undefined),-7,5,7,5,24,23
O=C(c1ccc(Cl)cc1Cl)C1(n2cncn2)Oc2ccccc2C1O (centres undefined),.,.,.,100*,.,96*
O=C(NC1CC1)C1=COCCO1,-13,9,3,6,-5,7
COc1cc(C(=O)NCc2cccc3ccccc23)cc(Cl)c1OC,-16,16,12,0,21,39*
CCC(NS(=O)(=O)c1c(C)[nH]c(=O)[nH]c1=O)C12CC3CC(CC(C3)C1)C2 (centres undefined),.,.,.,-2,.,22
CCOc1ccccc1C(=O)Nc1cc(Cl)ccc1O,-8,16,3,9,11,87*
O=C(c1cccc(F)c1)N1CCN(c2cccc(Cl)c2)CC1,-10,141*[fluorescence artefact?],1,6,-9,19
c1ccc(-c2nc(-n3nc4ccccc4n3)nc3ccccc23)cc1,-9,1,-3,10,-7,78*
CCc1ccc(NC(=O)c2ccc3nc(N)sc3c2)cc1,1,18,2,15,-6,1
